Test results from ChEMBL document CHEMBL4152343, “Design, Synthesis, and Pharmacological Evaluation of Second-Generation Tetrahydroisoquinoline-Based CXCR4 Antagonists with Favorable ADME Properties” (J Med Chem, 2018).

Key:
[1] = target: Cytochrome P450 3A4 (Homo sapiens, UniProt P08684); assay: Inhibition of human CYP3A4; assay type: ADME
[2] = target: T1, C-X-C chemokine receptor type 4 (Homo sapiens, UniProt P61073); assay: Antagonist activity at CXCR4 in human CCRF-CEM cells assessed as inhibition of SDF-1alpha-induced calcium release preincubated for 25 mins followed by SDF-1alpha stimulation and measured for 90 secs by calcium flux assay; assay type: functional, cell-based
T1 sequence (P61073 whole entry): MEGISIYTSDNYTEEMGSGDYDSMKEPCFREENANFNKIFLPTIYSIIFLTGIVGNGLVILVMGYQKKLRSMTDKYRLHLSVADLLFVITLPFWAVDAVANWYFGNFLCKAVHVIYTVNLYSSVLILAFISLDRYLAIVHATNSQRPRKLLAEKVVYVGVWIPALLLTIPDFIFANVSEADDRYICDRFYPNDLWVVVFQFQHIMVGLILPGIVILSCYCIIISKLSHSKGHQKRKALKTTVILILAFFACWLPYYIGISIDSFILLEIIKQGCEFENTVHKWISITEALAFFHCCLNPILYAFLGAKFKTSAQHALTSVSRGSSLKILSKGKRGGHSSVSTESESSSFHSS

[3] = target: Voltage-gated inwardly rectifying potassium channel KCNH2 (Homo sapiens, UniProt Q12809); assay: Displacement of [3H]astemizole from human ERG expressed in HEK cell membranes
Sequence of Voltage-gated inwardly rectifying potassium channel KCNH2 (Q12809 whole entry): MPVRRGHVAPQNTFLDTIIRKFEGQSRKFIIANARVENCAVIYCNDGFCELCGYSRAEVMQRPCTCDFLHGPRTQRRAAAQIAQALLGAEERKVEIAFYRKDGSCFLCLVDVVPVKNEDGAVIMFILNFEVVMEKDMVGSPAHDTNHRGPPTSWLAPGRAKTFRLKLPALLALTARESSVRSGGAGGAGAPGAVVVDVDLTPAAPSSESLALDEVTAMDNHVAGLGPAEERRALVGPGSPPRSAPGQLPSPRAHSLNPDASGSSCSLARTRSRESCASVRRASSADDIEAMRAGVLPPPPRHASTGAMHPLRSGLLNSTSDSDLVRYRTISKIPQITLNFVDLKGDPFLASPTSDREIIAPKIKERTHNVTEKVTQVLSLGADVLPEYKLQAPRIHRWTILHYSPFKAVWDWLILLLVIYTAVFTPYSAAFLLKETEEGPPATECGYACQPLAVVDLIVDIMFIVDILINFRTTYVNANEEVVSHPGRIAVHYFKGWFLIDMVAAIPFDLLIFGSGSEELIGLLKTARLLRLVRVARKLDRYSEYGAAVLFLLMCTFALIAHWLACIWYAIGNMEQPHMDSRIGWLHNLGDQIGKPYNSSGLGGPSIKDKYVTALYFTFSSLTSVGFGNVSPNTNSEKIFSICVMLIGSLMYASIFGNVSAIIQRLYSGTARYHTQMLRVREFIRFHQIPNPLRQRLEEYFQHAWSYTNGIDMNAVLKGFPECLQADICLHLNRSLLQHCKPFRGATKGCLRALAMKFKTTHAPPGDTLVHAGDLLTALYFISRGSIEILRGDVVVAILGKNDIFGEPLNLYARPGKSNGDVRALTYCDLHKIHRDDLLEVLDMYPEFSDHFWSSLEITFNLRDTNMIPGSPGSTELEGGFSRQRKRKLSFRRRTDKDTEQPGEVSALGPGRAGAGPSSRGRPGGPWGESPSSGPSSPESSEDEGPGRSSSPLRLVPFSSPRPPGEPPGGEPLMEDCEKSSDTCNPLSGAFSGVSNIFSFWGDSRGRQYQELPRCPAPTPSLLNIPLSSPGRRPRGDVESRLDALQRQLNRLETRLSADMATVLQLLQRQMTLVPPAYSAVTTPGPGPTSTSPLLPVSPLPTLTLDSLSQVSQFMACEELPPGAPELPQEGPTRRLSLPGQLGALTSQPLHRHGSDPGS
Procedure, shortened: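 Binding assay measuring [3H]astemizole displacement in HEK membranes overexpressing hKv11.1.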

[4] = Metabolic stability in mouse liver microsomes assessed as parent compound remaining after 10 mins by LC-MS/MS analysis; assay type: ADME, microsome; details: read-out: Stability
Procedure, shortened: (§1)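 Compound depletion measured by LC/MS/MS after 10 min at 37 °C in liver microsome preparations (CYP450 and other NADP-dependent enzymes). Values are % of compound remaining; duplicates in a single experiment.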

[5] = target: Muscarinic acetylcholine receptor; assay: Antagonist activity at mAChR in human CCRF-CEM cells assessed as inhibition of acetylcholine-induced calcium release preincubated for 25 mins followed by acetylcholine stimulation and measured for 90 secs by calcium flux assay; assay type: functional, cell-based
Procedure, shortened: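 Endogenous muscarinic receptors in CCRF-CEM cells (HBSS/HEPES/BSA buffer, 40,000 cells/well, dye-loaded 30 min at 37°C). Calcium flux recorded 90 s by FDSS. IC50 by 4-parameter logistic fit against an internal control compound; duplicate wells, single experiment.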

[6] = target: Voltage-gated L-type calcium channel (Homo sapiens, UniProt Q13936+Q13698+Q01668+O60840); assay: Antagonist activity at L-type calcium channel (unknown origin); assay type: protein assay
[7] = Metabolic stability in human liver microsomes assessed as parent compound remaining after 10 mins by LC-MS/MS analysis; assay type: ADME, microsome; details: read-out: Stability; procedure, shortened: as §1
[8] = target: T1, C-X-C chemokine receptor type 4; assay: Agonist activity at CXCR4 in human CCRF-CEM cells assessed as induction of calcium release incubated for 25 mins by calcium flux assay; assay type: functional, cell-based
Procedure, shortened: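 CCRF-CEM T lymphoblasts (endogenous CXCR4) in HBSS/20 mM HEPES/0.1% fatty-acid-free BSA, 40,000 cells/well, dye-loaded 30 min at 37°C, then 15 min at room temperature. Compounds added at final 25,000–0.423 nM (0.5% DMSO) and calcium flux read by FDSS for 90 s.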

[9] = target: Cytochrome P450 2D6 (Homo sapiens, UniProt P10635); assay: Inhibition of recombinant human CYP2D6 expressed in insect cells microsomes using AMMC as substrate preincubated for 30 mins followed by NADP addition and measured after 45 mins by fluorescence analysis; assay type: ADME
Sequence of Cytochrome P450 2D6 (P10635 whole entry): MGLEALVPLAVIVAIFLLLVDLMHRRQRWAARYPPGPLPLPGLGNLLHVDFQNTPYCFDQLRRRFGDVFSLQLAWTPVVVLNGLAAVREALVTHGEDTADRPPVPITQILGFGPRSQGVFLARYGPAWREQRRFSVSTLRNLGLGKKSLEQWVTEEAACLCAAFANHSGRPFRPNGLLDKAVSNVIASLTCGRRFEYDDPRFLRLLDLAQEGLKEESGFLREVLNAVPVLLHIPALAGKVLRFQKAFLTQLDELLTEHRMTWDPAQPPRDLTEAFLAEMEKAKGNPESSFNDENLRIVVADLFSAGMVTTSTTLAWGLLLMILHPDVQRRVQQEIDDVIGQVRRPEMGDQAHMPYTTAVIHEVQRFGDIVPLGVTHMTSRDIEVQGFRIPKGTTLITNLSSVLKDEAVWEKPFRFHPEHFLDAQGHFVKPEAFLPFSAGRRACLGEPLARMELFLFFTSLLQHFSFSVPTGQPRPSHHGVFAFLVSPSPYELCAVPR

[10] = Permeability of compound at pH 5.5 by PAMPA; assay type: ADME; details: read-out: permeability
Procedure, shortened: (§2)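 Compound from 10 mM DMSO stock diluted 1:100 to 100 µM (1% DMSO) in pH 7.4 or pH 5.5 donor buffer, then filtered. Lipid-coated filter membrane with pH 7.4 acceptor buffer; incubated 4 h at room temperature. UV plate reading gives Pc. Duplicates in two independent experiments unless noted.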

[11] = species: Homo sapiens; assay: Selectivity index, ratio of IC50 for antagonist activity at mAChR in human CCRF-CEM cells to IC50 for antagonist activity at CXCR4 in human CCRF-CEM cells; assay type: cell-based
[12] = Permeability of compound at pH 7.4 by PAMPA; assay type: ADME; details: read-out: permeability; procedure, shortened: as §2

Sequence of Cytochrome P450 3A4 (P08684 whole entry): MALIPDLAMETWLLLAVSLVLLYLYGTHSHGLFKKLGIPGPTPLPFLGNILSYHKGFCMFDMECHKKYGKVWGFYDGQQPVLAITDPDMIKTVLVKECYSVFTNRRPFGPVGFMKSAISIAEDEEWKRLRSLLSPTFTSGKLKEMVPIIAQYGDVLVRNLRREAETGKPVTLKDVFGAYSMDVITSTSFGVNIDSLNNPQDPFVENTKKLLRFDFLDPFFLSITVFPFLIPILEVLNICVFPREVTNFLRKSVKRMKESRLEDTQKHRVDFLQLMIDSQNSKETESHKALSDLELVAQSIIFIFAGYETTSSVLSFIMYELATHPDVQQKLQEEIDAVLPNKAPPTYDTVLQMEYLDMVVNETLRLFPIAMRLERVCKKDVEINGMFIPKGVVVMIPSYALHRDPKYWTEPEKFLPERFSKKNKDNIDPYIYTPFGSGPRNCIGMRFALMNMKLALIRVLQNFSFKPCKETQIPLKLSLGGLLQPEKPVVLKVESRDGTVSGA

Papp [10] | Structure (SMILES) | IC50 [1] | IC50 [2] | IC50 [3] | remaining at 10 min [4] | IC50 [5] | IC50 [6] | remaining at 10 min [7] | EC50 [8] | IC50 [9] | Ratio IC50 [11] | Papp [12]
 | CN(C[C@H]1Cc2c(cccc2N2CCNCC2)CN1)[C@H]1CCCc2cccnc21 | > 20 µM | 0.00608 µM | 20.3 µM | 19.9% | 7.18 µM | > 80 µM | 99.7% | > 30 µM | > 20 µM |  | 
36 ×10⁻⁶ cm/s | CN(C[C@H]1Cc2c(cccc2N2CCN(c3ncccn3)CC2)CN1)[C@H]1CCCc2cccnc21 | 3.35 µM | 0.0307 µM |  | 35.1% | 0.887 µM |  | 35.5% | > 30 µM | 0.508 µM |  | 
 | CN(C[C@H]1Cc2c(cccc2N2CCN3CCC[C@@H]3C2)CN1)[C@H]1CCCc2cccnc21 | > 20 µM | 0.00359 µM |  | 36.7% | 26.1 µM |  | 52.2% | > 30 µM | > 20 µM | > 5000 | 74 ×10⁻⁶ cm/s
